Laboratory results published in ChEMBL document CHEMBL1156486, “Discovery and characterization of a novel inhibitor of matrix metalloprotease-13 that reduces cartilage damage in vivo without joint fibroplasia side effects” (J Biol Chem, 2007).
Values after ≈ are worked out from the molar mass of the structure shown. Values belong to the compound of their own block, whether it stands above or below them. Active and inactive are the calls of the source. The calls are words filed in the database; no cut-off is given here.

Legend:
Matrilysin = target: T1, Matrilysin (Homo sapiens, UniProt P09237); assay: Inhibition of MMP7
T1 sequence (P09237 whole entry): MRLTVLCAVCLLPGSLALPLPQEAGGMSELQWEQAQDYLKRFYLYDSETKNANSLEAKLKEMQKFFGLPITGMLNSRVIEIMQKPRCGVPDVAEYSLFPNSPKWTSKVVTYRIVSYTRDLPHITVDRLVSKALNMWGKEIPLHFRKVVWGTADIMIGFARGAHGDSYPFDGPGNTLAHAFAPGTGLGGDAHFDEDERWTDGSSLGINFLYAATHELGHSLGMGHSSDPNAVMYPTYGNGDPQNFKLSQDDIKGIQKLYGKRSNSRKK
Method in brief: (§1)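 Buffer: 50 mM Hepes pH 7.0, 10 mM CaCl2, 1 mM DTNB, 0.005% Brij 35, 1% final DMSO. […] Initial rate read as A412 increase at 25 °C. At least triplicate inhibitor titrations. % of control activity fit to a sloped IC50 equation.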

[1] = target: Macrophage metalloelastase (Homo sapiens, UniProt P39900); assay: Inhibition of MMP12 catalytic domain; method in brief: as §1
Chain of Macrophage metalloelastase (P39900 whole entry, the tested form may be a part): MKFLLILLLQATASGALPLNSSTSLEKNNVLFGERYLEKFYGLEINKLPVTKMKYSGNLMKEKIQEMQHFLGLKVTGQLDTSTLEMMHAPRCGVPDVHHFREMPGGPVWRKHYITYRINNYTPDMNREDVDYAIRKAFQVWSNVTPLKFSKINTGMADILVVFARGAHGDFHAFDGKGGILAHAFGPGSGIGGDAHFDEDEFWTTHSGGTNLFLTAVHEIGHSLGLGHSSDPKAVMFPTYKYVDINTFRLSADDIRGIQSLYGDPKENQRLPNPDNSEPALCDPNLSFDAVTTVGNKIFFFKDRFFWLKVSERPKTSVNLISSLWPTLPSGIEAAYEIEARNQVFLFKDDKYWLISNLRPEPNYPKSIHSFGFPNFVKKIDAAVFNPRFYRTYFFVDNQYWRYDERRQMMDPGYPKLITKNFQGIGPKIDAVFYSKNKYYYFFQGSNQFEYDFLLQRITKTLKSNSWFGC

Collagenase 3 = Collagenase 3 (Homo sapiens, UniProt P45452)
[2] = target: T2, Matrix metalloproteinase-17 (Homo sapiens, UniProt Q9ULZ9); assay: Inhibition of MMP17 catalytic domain; method in brief: as §1
T2 sequence (Q9ULZ9 whole entry): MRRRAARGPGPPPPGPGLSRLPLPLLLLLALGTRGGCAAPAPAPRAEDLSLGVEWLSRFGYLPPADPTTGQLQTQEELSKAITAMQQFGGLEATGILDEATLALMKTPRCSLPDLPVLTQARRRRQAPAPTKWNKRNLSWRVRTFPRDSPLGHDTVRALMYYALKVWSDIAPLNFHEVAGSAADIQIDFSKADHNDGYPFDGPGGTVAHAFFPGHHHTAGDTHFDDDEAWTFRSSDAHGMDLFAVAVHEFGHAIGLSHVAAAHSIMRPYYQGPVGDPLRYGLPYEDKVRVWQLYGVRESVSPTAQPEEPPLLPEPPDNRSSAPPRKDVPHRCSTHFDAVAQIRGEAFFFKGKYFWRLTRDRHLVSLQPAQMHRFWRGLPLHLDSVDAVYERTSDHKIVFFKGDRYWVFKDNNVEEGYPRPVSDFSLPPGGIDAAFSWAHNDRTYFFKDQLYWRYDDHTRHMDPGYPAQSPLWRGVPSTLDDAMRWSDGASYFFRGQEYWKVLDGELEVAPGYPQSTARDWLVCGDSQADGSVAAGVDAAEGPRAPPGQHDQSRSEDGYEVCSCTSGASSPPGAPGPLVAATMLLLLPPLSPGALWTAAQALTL

Stromelysin-1 = Stromelysin-1 (Homo sapiens, UniProt P08254); assay: Inhibition of MMP3 catalytic domain; method in brief: as §1
Chain of Stromelysin-1 (P08254 whole entry, the tested form may be a part): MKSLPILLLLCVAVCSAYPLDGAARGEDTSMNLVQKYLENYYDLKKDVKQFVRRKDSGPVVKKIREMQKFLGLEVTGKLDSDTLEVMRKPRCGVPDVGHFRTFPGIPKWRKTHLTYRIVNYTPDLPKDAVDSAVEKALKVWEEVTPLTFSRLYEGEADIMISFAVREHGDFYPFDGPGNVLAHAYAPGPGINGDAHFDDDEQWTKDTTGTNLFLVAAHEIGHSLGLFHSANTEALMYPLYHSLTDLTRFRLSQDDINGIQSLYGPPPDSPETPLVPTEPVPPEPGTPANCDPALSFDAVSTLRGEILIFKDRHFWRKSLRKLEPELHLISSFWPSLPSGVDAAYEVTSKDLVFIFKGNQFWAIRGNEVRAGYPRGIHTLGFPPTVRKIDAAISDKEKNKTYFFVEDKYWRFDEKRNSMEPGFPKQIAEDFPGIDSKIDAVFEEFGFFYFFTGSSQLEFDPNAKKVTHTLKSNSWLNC

[3] = target: Matrix metalloproteinase-14 (Homo sapiens, UniProt P50281); assay: Inhibition of MMP14 catalytic domain; method in brief: as §1
[4] = AUC (0 to 24 hrs) in New Zealand white rabbit osteoarthritis model at 30 mg/kg, po twice daily after 5 weeks; assay type: ADME, organism-based, Oryctolagus cuniculus; design: time < 24 hr, dose 30 mg/kg, route oral; conditions: in vivo
[5] = target: 72 kDa type IV collagenase (Homo sapiens, UniProt P08253); assay: Inhibition of MMP2
Chain of 72 kDa type IV collagenase (P08253 whole entry): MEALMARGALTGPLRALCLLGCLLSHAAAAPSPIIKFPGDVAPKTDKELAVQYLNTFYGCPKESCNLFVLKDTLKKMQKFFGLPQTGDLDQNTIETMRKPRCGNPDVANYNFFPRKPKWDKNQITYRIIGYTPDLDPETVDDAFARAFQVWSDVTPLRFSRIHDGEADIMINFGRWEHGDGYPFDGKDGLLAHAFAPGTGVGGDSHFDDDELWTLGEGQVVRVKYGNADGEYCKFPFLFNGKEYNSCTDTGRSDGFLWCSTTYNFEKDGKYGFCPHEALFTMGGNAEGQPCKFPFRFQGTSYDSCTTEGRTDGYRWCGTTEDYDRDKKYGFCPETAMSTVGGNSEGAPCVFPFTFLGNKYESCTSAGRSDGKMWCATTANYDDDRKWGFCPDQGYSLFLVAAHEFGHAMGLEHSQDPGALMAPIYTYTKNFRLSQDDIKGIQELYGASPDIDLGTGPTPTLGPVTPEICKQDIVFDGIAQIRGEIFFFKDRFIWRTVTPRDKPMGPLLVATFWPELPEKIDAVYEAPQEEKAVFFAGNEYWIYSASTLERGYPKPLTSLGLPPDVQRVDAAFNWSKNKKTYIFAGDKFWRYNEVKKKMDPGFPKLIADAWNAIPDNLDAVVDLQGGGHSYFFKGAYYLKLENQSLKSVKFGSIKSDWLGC

Rattus norvegicus [6] = assay: Inhibition of human MMP13-induced type 2 collagen degradation in rat cartilage damage model assessed as type2 collagen neoepitope biomarker level at 0.1 mg/kg, po by enzyme-linked immunosorbent assay; assay type: functional, organism-based; design: dose 0.1 mg/kg
Method in brief: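 Rats (12 per group) dosed orally with vehicle or various doses; 3 h later knees injected intra-articularly with 12 µg activated full-length human MMP13. Sacrifice 2 h after injection; synovial space lavaged twice with 80 µl saline. Type II collagen neoepitope in lavage quantified by ELISA.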

Oryctolagus cuniculus [7] = assay: Inhibition of cartilage damage in New Zealand white rabbit osteoarthritis model assessed as reduction of cartilage lesion on tibial plateau at 30 mg/kg, po twice daily after 5 weeks relative to control; assay type: functional; design: scale not given: the % may be the effect or the level left
Method in brief: (§2)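 Oral dosing 30 mg/kg or vehicle twice daily from day 1 post-op for 5 weeks. Joints removed, stained with India ink; two-dimensional lesion areas on tibial plateaus and femoral condyles measured; means ± S.E., compared to vehicle.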

Rattus norvegicus [8] = assay: Toxicity in Sprague-Dawley rat model of musculoskeletal syndrome side effect assessed as induction of joint fibroplasia at 2000 mg/kg/day, po after 14 days; assay type: organism-based; design: route oral; conditions: in vivo, 336 h
Method in brief: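 Sprague-Dawley rats (6/sex) given vehicle or 2000 mg/kg/day orally for 14 days; a non-selective hydroxamate MMP inhibitor at 2000 mg/kg/day as positive control. Calcaneon tendon and femorotibial, tibiotarsal, humeroradial joints taken bilaterally; femorotibial joints formalin-fixed, decalcified, H&E-stained, examined by light microscopy for fibroplasia.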

[9] = target: T3, A disintegrin and metalloproteinase with thrombospondin motifs 5 (Homo sapiens, UniProt Q9UNA0); assay: Inhibition of human ADAMTS5 assessed as cleavage of aggrecan substrate
T3 sequence (Q9UNA0 whole entry): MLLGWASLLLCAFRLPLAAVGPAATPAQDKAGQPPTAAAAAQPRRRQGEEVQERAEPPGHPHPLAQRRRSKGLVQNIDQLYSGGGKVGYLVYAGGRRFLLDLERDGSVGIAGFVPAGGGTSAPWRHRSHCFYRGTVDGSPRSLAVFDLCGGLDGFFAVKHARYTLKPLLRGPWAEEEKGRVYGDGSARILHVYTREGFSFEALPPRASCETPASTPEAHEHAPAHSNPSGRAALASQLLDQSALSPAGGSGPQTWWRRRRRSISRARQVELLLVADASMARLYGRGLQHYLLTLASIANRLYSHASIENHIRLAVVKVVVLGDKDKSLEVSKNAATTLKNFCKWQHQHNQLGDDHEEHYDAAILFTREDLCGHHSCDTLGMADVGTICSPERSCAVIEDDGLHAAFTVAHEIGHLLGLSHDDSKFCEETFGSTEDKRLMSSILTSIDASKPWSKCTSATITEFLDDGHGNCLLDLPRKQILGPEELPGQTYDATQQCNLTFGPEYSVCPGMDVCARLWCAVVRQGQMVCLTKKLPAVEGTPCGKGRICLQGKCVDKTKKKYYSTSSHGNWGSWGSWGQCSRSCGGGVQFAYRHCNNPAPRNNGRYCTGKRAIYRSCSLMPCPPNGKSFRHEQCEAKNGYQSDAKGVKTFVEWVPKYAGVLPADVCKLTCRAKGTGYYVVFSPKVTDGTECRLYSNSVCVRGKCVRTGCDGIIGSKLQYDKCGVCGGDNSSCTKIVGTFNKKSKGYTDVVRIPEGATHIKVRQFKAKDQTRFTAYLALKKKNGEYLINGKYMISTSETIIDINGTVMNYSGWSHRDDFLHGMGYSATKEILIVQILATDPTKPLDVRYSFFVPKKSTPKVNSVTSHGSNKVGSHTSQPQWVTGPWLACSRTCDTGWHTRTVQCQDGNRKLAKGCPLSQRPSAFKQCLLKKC
Method in brief: (§3)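 Isolated human enzyme with native aggrecan as substrate. Cleavage quantified using the BC-3 neoepitope antibody.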

[10] = Plasma concentration in New Zealand white rabbit osteoarthritis model at 30 mg/kg, po twice daily after 5 weeks; assay type: ADME, organism-based, Oryctolagus cuniculus; design: dose 30 mg/kg, route oral
[11] = Solubility in phosphate buffer at pH 6; assay type: physicochemical
[12] = target: Matrix metalloproteinase-9 (Homo sapiens, UniProt P14780); assay: Inhibition of MMP9
Chain of Matrix metalloproteinase-9 (P14780 whole entry): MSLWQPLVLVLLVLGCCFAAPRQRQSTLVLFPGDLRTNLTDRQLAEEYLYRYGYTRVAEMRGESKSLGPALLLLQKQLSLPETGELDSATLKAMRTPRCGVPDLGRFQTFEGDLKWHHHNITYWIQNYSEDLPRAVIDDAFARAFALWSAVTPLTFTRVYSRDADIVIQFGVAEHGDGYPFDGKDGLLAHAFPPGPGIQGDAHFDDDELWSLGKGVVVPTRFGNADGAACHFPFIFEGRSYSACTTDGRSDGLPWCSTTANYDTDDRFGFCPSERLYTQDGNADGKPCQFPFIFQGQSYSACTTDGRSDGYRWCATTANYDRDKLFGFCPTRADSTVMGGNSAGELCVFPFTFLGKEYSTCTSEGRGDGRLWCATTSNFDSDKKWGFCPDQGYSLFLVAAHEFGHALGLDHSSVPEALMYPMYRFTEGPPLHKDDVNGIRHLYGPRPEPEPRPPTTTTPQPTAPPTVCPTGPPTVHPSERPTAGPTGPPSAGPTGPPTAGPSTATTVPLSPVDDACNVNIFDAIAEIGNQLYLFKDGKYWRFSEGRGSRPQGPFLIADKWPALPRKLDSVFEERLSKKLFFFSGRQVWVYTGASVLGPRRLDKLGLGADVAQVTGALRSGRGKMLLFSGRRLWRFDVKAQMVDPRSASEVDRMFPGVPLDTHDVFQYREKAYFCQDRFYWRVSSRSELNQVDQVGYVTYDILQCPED

[13] = Drug level in Sprague-Dawley rat model of musculoskeletal syndrome side effect at 2000 mg/kg/day, po after 14 days; assay type: ADME, organism-based; design: route oral; conditions: in vivo
[14] = AUC (0 to 24 hrs) in Sprague-Dawley rat model of musculoskeletal syndrome side effect at 2000 mg/kg/day, po after 14 days; assay type: ADME, organism-based; design: time < 24 hr, dose 2000 mg/kg/day, route oral; conditions: in vivo
Cartilage tissue = assay: Inhibition of IL1alpha and oncostatin M-stimulated hydroxyproline release from bovine nasal cartilage; assay type: functional, tissue-based; conditions: Bos taurus
Method in brief: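 Bovine nasal cartilage explants (1 × 3 mm, 9 per group) cultured 2 weeks with interleukin-1 (50 ng/ml) plus oncostatin M (50 ng/ml), with vehicle or up to 10 µM inhibitor. Medium refreshed twice weekly and pooled for hydroxyproline assay; remaining cartilage papain-digested and its hydroxyproline measured. IC50 taken from a plot of inhibition of cartilage degradation; means ± S.E.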

Oryctolagus cuniculus [15] = assay: Inhibition of cartilage damage in New Zealand white rabbit osteoarthritis model assessed as reduction of cartilage lesion on femoral condyles at 30 mg/kg, po twice daily after 5 weeks relative to control; assay type: functional, Condyle; design: scale not given: the % may be the effect or the level left; method in brief: as §2
Interstitial collagenase = target: T4, Interstitial collagenase (Homo sapiens, UniProt P03956); assay: Inhibition of MMP1
T4 sequence (P03956 whole entry): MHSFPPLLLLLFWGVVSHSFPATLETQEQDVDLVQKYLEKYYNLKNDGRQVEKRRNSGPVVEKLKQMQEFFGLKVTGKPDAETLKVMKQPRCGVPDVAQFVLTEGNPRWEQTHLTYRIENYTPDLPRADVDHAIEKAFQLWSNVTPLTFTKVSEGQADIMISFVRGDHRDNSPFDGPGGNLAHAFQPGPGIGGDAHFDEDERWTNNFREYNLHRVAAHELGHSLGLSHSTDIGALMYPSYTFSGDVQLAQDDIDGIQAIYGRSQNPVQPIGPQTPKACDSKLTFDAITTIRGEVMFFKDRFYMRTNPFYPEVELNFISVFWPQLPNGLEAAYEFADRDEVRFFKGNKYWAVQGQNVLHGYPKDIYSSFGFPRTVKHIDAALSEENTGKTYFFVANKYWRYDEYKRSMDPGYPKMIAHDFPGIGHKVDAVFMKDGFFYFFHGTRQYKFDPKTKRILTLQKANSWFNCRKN

[16] = Solubility in phosphate buffer at pH 7.5; assay type: physicochemical
[17] = Solubility in phosphate buffer at pH 6.5; assay type: physicochemical
Neutrophil collagenase = Neutrophil collagenase (Homo sapiens, UniProt P22894); assay: Inhibition of MMP8 catalytic domain
Chain of Neutrophil collagenase (P22894 whole entry, the tested form may be a part): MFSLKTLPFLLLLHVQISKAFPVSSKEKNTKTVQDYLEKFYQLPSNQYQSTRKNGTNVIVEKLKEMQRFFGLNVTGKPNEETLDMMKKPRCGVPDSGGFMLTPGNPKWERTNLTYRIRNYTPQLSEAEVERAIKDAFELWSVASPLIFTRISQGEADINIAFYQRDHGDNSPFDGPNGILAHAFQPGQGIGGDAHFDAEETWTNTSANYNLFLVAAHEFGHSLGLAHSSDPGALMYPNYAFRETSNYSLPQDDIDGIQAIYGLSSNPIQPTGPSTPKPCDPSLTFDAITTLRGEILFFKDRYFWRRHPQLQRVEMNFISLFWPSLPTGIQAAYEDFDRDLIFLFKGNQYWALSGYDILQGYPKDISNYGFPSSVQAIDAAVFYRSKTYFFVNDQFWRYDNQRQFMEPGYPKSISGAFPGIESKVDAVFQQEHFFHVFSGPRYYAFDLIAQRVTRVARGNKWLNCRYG

[18] = target: T5, A disintegrin and metalloproteinase with thrombospondin motifs 4 (Homo sapiens, UniProt O75173); assay: Inhibition of human ADAMTS4 assessed as cleavage of aggrecan substrate; method in brief: as §3
T5 sequence (O75173 whole entry): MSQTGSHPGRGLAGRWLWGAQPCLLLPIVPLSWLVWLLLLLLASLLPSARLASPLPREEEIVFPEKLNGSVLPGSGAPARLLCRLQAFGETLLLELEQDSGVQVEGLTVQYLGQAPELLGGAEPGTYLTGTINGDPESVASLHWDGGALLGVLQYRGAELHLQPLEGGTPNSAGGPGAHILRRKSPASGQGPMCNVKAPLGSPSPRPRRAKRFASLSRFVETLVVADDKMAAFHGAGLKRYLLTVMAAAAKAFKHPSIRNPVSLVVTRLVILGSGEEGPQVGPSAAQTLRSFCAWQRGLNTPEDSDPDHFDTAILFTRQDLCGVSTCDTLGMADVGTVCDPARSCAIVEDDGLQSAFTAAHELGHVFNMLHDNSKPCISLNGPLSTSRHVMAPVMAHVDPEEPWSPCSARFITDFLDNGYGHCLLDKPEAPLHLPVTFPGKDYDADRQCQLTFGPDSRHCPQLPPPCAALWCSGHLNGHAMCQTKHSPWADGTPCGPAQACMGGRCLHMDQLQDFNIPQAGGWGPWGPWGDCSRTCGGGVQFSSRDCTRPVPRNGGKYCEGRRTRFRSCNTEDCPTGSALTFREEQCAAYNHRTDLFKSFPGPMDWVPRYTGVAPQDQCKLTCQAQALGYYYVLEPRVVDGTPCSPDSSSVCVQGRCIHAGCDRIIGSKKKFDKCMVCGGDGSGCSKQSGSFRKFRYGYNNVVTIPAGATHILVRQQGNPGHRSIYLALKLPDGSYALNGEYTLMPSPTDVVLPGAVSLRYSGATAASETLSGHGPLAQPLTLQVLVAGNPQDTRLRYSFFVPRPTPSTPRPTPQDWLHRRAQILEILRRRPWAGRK

IC50 (Matrilysin): 0.033 µM
IC50 [1]: 0.0051 µM
IC50 (Collagenase 3): 0.0052 µM
IC50 [2]: 0.0034 µM
IC50 (Stromelysin-1): 0.007 µM
IC50 [3]: 0.0047 µM
SMILES: CNC(=O)[C@H](Cc1c[nH]c2ccccc12)NC(=O)[C@@H](CC(=O)NO)CC(C)C [ILOMASTAT]

AUC at 24 h [4]: 6 µg·h/mL
IC50 (Matrilysin): > 30 µM
IC50 [1]: > 100 µM
IC50 [5]: > 30 µM
IC50 [2]: > 30 µM
IC50 [9]: > 25 µM
AUC at 840 h [10]: 200 µg·h/mL
solubility [11]: 20 µM (≈ 8.49 µg/mL)
IC50 [12]: > 100 µM
IC50 (Cartilage tissue): 1.3 µM
IC50 (Interstitial collagenase): > 30 µM
IC50 (Stromelysin-1): > 30 µM
solubility [16]: < 3 µM
solubility [17]: < 3 µM
IC50 [3]: > 30 µM
IC50 (Neutrophil collagenase): > 100 µM
IC50 [18]: > 25 µM
SMILES: Cn1c(=O)n(Cc2ccc(C(=O)O)cc2)c(=O)c2cc(C#CCc3ccccc3)ccc21
Activity (Rattus norvegicus [6]): Active
Activity (Oryctolagus cuniculus [7]): 68%
Activity (Rattus norvegicus [8]): Non-toxic
AUC at 336 h [13]: 30 µg·h/mL
AUC at 24 h [14]: 1010 µg·h/mL
Activity (Oryctolagus cuniculus [15]): 51%
